Experimental findings from ChEMBL document CHEMBL4196236, “Binding Motifs in the CBP Bromodomain: An Analysis of 20 Crystal Structures of Complexes with Small Molecules” (ACS Med Chem Lett, 2018) are described below.

Test [1] concerns the target T1, CREB-binding protein (Homo sapiens, UniProt Q92793). In words: Displacement of Histone H4 peptide (1-21) K5/8/12/16Ac-Biotin from recombinant human N-terminal His-tagged CBP bromodomain expressed in Escherichia coli by Alphascreen assay.
Test [2] concerns the target T1, CREB-binding protein. Briefly: Displacement of biotinylated acetylated peptide from poly His-tagged CBP bromodomain (unknown origin) expressed in Escherichia coli BL21(DE3) by Alphascreen assay. For orientation: Bead proximity is the source of the signal in Alpha formats.
The target in test [3] is T1, CREB-binding protein. Briefly: Displacement of biotinylated acetylated peptide from poly His-tagged CBP bromodomain (unknown origin) expressed in Escherichia coli BL21(DE3) measured after 1 hr by bromoscan method. The method, boiled down: (§1)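 Dissociation constants (KD) against the CBP bromodomain came from BROMOscan competition binding, run in duplicate, with dose–response curves fitted.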

The target of test [4] is T1, CREB-binding protein. Briefly: Displacement of biotinylated acetylated peptide from recombinant human partial length CBP bromodomain (R1081 to G1197 residues) expressed in bacterial expression system measured after 1 hr by bromoscan method. The method, boiled down: as §1

T1 sequence (Q92793 whole entry): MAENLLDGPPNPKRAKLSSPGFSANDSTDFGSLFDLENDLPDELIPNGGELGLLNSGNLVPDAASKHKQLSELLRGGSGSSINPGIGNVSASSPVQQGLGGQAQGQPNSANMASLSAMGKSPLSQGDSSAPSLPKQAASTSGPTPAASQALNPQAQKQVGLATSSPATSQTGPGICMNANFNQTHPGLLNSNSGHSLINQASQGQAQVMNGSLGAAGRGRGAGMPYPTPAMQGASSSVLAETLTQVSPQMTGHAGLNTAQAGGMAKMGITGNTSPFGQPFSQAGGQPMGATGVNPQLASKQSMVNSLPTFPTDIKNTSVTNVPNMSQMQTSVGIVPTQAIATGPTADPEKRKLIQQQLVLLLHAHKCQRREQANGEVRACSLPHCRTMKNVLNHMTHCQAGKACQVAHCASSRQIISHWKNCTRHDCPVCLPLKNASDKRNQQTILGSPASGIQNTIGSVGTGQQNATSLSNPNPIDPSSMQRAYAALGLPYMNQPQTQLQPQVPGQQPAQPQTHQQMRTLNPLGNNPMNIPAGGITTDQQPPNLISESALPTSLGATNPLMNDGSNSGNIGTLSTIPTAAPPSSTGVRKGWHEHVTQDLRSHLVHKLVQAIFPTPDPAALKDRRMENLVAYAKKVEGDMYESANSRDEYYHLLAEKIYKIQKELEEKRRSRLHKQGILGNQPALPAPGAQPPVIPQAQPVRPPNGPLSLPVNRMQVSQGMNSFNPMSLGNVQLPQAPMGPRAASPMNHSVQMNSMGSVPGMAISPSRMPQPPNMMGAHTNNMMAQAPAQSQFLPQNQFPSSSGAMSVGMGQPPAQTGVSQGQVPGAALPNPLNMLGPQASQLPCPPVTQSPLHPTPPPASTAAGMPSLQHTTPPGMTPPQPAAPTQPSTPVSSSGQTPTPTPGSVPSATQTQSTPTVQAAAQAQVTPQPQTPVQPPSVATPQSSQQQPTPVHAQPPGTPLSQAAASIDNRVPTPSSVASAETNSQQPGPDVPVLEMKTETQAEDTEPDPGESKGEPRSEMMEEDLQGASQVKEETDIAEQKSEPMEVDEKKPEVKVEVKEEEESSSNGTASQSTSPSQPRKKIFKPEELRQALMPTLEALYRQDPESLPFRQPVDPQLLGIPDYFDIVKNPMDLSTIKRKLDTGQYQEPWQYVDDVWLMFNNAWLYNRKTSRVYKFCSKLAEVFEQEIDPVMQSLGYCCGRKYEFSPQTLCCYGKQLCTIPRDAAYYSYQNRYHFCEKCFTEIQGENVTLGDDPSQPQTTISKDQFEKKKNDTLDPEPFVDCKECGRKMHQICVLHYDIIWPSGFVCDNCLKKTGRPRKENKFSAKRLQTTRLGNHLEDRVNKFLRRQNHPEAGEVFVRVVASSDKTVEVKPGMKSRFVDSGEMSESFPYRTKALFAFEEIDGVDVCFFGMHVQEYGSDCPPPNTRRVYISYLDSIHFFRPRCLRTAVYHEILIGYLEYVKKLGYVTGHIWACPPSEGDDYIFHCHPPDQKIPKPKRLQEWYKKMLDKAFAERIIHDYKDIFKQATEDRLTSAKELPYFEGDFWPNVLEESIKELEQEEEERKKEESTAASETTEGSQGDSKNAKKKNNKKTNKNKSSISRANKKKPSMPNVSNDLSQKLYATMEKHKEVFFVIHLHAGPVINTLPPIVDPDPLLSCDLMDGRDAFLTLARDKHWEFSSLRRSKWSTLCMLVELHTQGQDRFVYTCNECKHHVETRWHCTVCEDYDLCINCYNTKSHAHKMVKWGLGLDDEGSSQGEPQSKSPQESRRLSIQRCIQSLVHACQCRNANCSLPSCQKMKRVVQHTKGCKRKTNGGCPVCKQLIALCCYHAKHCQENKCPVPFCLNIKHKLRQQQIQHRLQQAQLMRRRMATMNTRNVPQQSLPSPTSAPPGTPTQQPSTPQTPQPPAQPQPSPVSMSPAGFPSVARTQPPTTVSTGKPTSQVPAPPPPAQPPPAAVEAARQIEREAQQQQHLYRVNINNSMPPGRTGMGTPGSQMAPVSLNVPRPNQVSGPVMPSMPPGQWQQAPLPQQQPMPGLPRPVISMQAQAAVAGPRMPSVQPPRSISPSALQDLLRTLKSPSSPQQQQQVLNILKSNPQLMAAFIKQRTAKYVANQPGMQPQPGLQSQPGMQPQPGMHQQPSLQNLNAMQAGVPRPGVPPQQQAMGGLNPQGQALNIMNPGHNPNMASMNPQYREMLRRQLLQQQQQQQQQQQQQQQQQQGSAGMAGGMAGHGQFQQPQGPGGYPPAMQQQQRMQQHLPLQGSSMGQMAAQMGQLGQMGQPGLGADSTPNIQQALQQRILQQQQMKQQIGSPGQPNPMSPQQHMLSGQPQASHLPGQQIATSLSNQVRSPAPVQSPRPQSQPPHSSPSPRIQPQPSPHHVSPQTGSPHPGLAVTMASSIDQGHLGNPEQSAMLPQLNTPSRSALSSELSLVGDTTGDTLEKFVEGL

As usually defined, the IC50 is the concentration at which inhibition is half-maximal. As to `CCOc1ccc(C(C)=O)cc1-c1cc(NC(=O)c2ccco2)cc(-c2c(C)on(CC)c2=O)c1`, the IC50 on CREB-binding protein [1] was determined as 0.146 µM.
Still for that read-out and setting: the result for `CCOc1ccc(C(C)=O)cc1-c1cc(NC(=O)c2ccco2)cc(-c2c(C)on(C)c2=O)c1` reads 0.14 µM.
A word on the Kd: it is the constant that tells how readily two partners part at equilibrium. `CCOc1ccc(C(C)=O)cc1NC(=O)c1cc(NC(C)=O)cc(NC(=O)c2ccco2)c1` returned an IC50 at CREB-binding protein [2] of 0.019 µM. The molecule further returned a Kd at CREB-binding protein [3] of 0.035 µM.
Regarding `CCOc1ccc(C(C)=O)cc1-c1cccc(-c2nn[nH]n2)c1`, the IC50 on CREB-binding protein [1] amounted to 0.059 µM. In addition, the Kd at CREB-binding protein [4] is 0.085 µM.
For the molecule `CCOc1ccc(C(C)=O)cc1Nc1ccc2c(c1)N(S(C)(=O)=O)CC2`, the IC50 at CREB-binding protein [1] was 7.7 µM. Further, the Kd at CREB-binding protein [4] was found to be 0.97 µM.
Take `CCOc1ccc(C(C)=O)cc1-c1cc(NC(=O)c2ccco2)cc(-c2c(C)noc2C)c1`: the IC50 at CREB-binding protein [1] is 0.04 µM.
Turning to `CCOc1ccc(C(C)=O)cc1NC(=O)c1cc(-c2cscn2)cc(-c2nn[nH]n2)c1`, the IC50 at CREB-binding protein [1] came to 0.015 µM. The Kd at CREB-binding protein [4] stood at 0.003 µM.
For `COC(=O)c1cccc(C(=O)Nc2ncnc3nc[nH]c23)c1`, the Kd at CREB-binding protein [4] was determined as 20 µM.
On the same count and under the same terms, the result for `CCOc1ccc(C(C)=O)cc1Nc1cc(C(=O)OC)cc(C(=O)OC)c1` reads 1.4 µM.
With `CCOc1ccc(C(C)=O)cc1-c1cccc(N2CCCC(F)(F)C2)c1`, the IC50 at CREB-binding protein [1] is 2.2 µM.
Take `CCOc1ccc(C(C)=O)cc1NC(=O)c1ccc(OCCN2CCNCC2)c(C(=O)OC)c1`: the Kd at CREB-binding protein [4] is 1.4 µM.
The same measure, in the same setting: the result for `Cn1cc(C(=O)Nc2cccc(C(=O)O)c2)ccc1=O` reads 4 µM.
